Data set [1] concerns the target T1, Human rhinovirus A protease (Human rhinovirus sp., UniProt Q4U254).
T1 sequence (Q4U254 whole entry): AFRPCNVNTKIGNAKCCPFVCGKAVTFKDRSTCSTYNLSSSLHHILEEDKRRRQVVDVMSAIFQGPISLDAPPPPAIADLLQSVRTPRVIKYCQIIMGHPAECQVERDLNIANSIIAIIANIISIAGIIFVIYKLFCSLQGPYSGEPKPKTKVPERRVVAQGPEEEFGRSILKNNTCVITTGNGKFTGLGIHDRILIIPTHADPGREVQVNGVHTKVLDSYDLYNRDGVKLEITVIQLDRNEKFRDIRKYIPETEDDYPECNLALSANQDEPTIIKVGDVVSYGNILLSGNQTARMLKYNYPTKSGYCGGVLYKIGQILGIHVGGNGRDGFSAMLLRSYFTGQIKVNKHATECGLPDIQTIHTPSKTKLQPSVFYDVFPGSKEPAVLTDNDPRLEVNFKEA
Nature of the data set: Binding affinity against HRV-14 3C protease. The essentials:
(§1)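 Recombinant 3C protease of the named HRV serotype, expressed and purified. Ki was determined by a continuous fluorescence resonance energy transfer cleavage assay, with 5 mM dithiothreitol included in the assay. Reported standard deviation ±10%.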

The test system of a further data set is Human rhinovirus sp. Description: Effective concentration in HRV-14 infected H1- HeLa cells by protection assay. In kind it is functional, organism-based. Summed up: (§2)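 Cell protection assay in H1-HeLa cells infected with the named HRV serotype, using virus stocks propagated in H1-HeLa cells. Values reported are the 50% effective concentration (EC50), the 50% toxic concentration (TC50) and the therapeutic index (TI).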

Data set [2] in a line: Toxic concentration on HRV-14 infected H1- HeLa cells by protection assay. Type of data set: toxicity, cell-based. The conditions noted are these: human, H1-HeLa cells infected with HRV-14; read-out: TC50 (the source's name). Summed up: as §2
A short description of data set [3]: Therapeutic Index against HRV-14 virus infection. In kind it is organism-based. The conditions noted are these: rhinovirus b14, H1-HeLa cells; read-out: TI. Summed up:
as §2

Data set [4] can be described thus: Toxic concentration was measured on HRV-2 infected H1- HeLa cells by protection assay. The note with it: human, H1-HeLa cells infected with HRV-2; read-out: TC50 (the source's name). In kind it is ADME, cell-based. The essentials:
as §2

A short description of data set [5]: Toxic concentration was measured on HRV-16 infected H1- HeLa cells by protection assay. Type of data set: ADME, cell-based. The note with it: human, H1-HeLa cells infected with HRV-16; read-out: TC50 (the source's name). Summed up:
as §2

The target in data set [6] is T1, Human rhinovirus A protease. Description: Binding affinity was measured against HRV-2 3C protease. The essentials: as §1
Data set [7] shares this target. Description: Binding affinity was measured against HRV-89 3C protease. The essentials: as §1
A short description of data set [8]: Toxic concentration was measured on HRV-89 infected H1- HeLa cells by protection assay. In kind it is ADME, cell-based. The note with it: human, H1-HeLa cells infected with HRV-89; read-out: TC50 (the source's name). Summed up:
as §2

The test system of data set [9] is HeLa. Description: Effective concentration was measured on HRV-16 infected H1- HeLa cells by protection assay. In kind it is functional, cell-based. The conditions noted are these: Homo sapiens. The essentials:
as §2

In data set [10] the test system is HeLa. Description: Effective concentration was measured on HRV-89 infected H1- HeLa cells by protection assay. In kind it is functional, cell-based. The note with it: Homo sapiens. Summed up:
as §2

Data set [11] addresses T1, Human rhinovirus A protease. Description: Binding affinity was measured against HRV-16 3C protease. Summed up:
as §1

For data set [12], the system named is HeLa. Description: Effective concentration was measured on HRV-2 infected H1- HeLa cells by protection assay. In kind it is functional, cell-based. The conditions noted are these: Homo sapiens. The essentials:
as §2

Counter-ions that a name gives are not always drawn. Starred links: 1 amine or outer side, 2 acyl side, 3 side chain; linkers in the order of their positions; H or OH if unused. Non-standard residues stand in square brackets, D forms with d. Residues, ends and D or L forms follow the SMILES beside them. Groups on a side chain read outwards from the residue. *: point of attachment. Met(O) = CS(=O)CC[C@H](N)C(=O)O; Isobutyryl = CC(C)C(=O)*; Cbz = O=C(OCc1ccccc1)*; Dap = NC[C@H](N)C(=O)O; Boc = CC(C)(C)OC(=O)*; CO = O=C([*:1])[*:2]; Propionyl = CCC(=O)*; Tfa = O=C(C(F)(F)F)*; Bz = O=C(c1ccccc1)*; Ms = CS(=O)(=O)*; Moc = COC(=O)*; For = O=C*

What is called Ki is the equilibrium dissociation constant of an inhibitor or competing ligand from its target. What is called EC50 is the concentration that produces a half-maximal response. Low values mean an effect from little substance, high ones a need for much substance. `CC(C)C[C@H](NC(=O)OCc1ccccc1)C(=O)N[C@@H](Cc1ccccc1)C(=O)N[C@H](C=O)CCC(N)=O` (Cbz-Leu-Phe-Gln-aldehyde): in [1], the Ki was 3600 nM. Besides, the half-maximal effective concentration (EC50) with Human rhinovirus sp. amounted to 66000 nM. The CC50 in data set [2] was 398000 nM. Besides, in data set [3], the selectivity ratio was 6.
In turn, `CC(C)C[C@H](NC(=O)OCc1ccccc1)C(=O)N[C@@H](Cc1ccccc1)C(=O)N[C@H](C=O)CN1CCCC1=O` came in with a Ki in data set [1] of 52 nM. In the data set with Human rhinovirus sp., this compound showed a concentration giving a half-maximal response (EC50) of 4000 nM. In addition, the CC50 in [2] was > 100000 nM. In [3], the selectivity ratio is > 25.
As for `CC(=O)N(C)C[C@@H](C=O)NC(=O)[C@H](Cc1ccccc1)NC(=O)[C@H](CC(C)C)NC(=O)OCc1ccccc1`, in data set [1], the inhibition constant Ki is 469 nM. The midpoint of the response in the data set with Human rhinovirus sp., the EC50, lay at 5200 nM. The CC50 in data set [2] is 100000 nM. The selectivity ratio in [3] is 19.
In turn, `CC(C)C[C@H](NC(=O)OCc1ccccc1)C(=O)N[C@@H](Cc1ccccc1)C(=O)N[C@H](C=O)CCC#N` registered an inhibition constant Ki in [1] of 190 nM. Also, in the data set with Human rhinovirus sp., a half-maximal response (EC50) required 8000 nM. In addition, the CC50 in [2] was determined as 31000 nM. Moreover, the selectivity ratio in data set [3] is 4.
For the compound `CC(=O)NC[C@@H](C=O)NC(=O)[C@H](Cc1ccccc1)NC(=O)[C@H](CC(C)C)NC(=O)OCc1ccccc1` (Cbz-Leu-Phe-[Dap](Ac)-aldehyde), the CC50 in data set [4] is > 100000 nM; in data set [5], > 100000 nM; in data set [8], > 100000 nM; in data set [2], 316000 nM. Further, the Ki in [6] stood at 160 nM; in data set [1], 6 nM; in [7], 36 nM; in data set [11] it was 69 nM. Moreover, the concentration giving a half-maximal response (EC50) turned out to be 2400 nM with Human rhinovirus sp., 2100 nM with HeLa [9], 2200 nM in the data set on HeLa [10] and 3100 nM in the data set with HeLa [12]. Further, the selectivity ratio in [3] amounted to 132.
In data set [1], `CC(C)C[C@H](NC(=O)OCc1ccccc1)C(=O)N[C@@H](Cc1ccccc1)C(=O)N[C@H](C=O)CCC(=O)NC(c1ccccc1)(c1ccccc1)c1ccccc1` displayed a Ki of 40 nM. The concentration for a half-maximal effect (EC50) in the data set on Human rhinovirus sp. was > 15800 nM. Besides, the CC50 in data set [2] is 15800 nM.
Take `CC(C)C[C@H](NC(=O)OCc1ccccc1)C(=O)N[C@@H](Cc1ccccc1)C(=O)N[C@H](C=O)CC[S+](C)[O-]` (stereo partly drawn) (Cbz-Leu-Phe-[Met(O)]-aldehyde): the inhibitory constant (Ki) in data set [1] turned out to be 5 nM. Besides, in the data set with Human rhinovirus sp., the concentration for a half-maximal effect (EC50) was 4500 nM. Further, the CC50 in [2] is > 100000 nM. Also, in [3], the selectivity ratio is > 22.
For the compound `CC(C)C[C@H](NC(=O)OCc1ccccc1)C(=O)N[C@@H](Cc1ccccc1)C(=O)N[C@H](C=O)CNS(C)(=O)=O` (Cbz-Leu-Phe-[Dap](Ms)-aldehyde), affinity in data set [1] was put at a Ki of 640 nM. In the data set with Human rhinovirus sp., this compound yielded an EC50 of 20000 nM. In [2], the CC50 was 63000 nM. Moreover, the selectivity ratio in data set [3] was determined as 3.
`CC(C)C[C@H](NC(=O)OCc1ccccc1)C(=O)N[C@@H](Cc1ccccc1)C(=O)N[C@H](C=O)CNC=O` (Cbz-Leu-Phe-[Dap](For)-aldehyde): in [1], the inhibition constant Ki is 73 nM. The compound further yielded a 50% effective concentration (EC50) in the data set with Human rhinovirus sp. of 1600 nM. For the same compound, the CC50 in data set [2] is 206000 nM. For the same compound, the selectivity ratio in data set [3] is 129.
The like results for `CC(C)C[C@H](NC(=O)OCc1ccccc1)C(=O)N[C@@H](Cc1ccccc1)C(=O)N[C@H](C=O)CNC(=O)N(C)C` (Cbz-Leu-Phe-[Dap]([CO-NMe2])-aldehyde) were, in that order, 10 nM, 2100 nM, 99000 nM and 47.
In data set [1], `CC(C)C[C@H](NC(=O)OCc1ccccc1)C(=O)N[C@@H](Cc1ccccc1)C(=O)N[C@H](C=O)CNC(=O)c1ccno1` had an inhibition constant (Ki) of 5 nM. In addition, a half-maximal response in the data set with Human rhinovirus sp. (EC50) required 1500 nM. Also, the CC50 in [2] came out at 59500 nM. Moreover, the selectivity ratio in [3] amounted to 40.
In [1], `COC(=O)NC[C@@H](C=O)NC(=O)[C@H](Cc1ccccc1)NC(=O)[C@H](CC(C)C)NC(=O)OCc1ccccc1` (Cbz-Leu-Phe-[Dap](Moc)-aldehyde) registered an inhibition constant Ki of 132 nM. In the data set with Human rhinovirus sp., this compound came in with an EC50 of 5000 nM. In [2], the CC50 was 56200 nM. Moreover, in data set [3], the selectivity ratio came to 11.
In turn, `CCC(=O)NC[C@@H](C=O)NC(=O)[C@H](Cc1ccccc1)NC(=O)[C@H](CC(C)C)NC(=O)OCc1ccccc1` (Cbz-Leu-Phe-[Dap](Propionyl)-aldehyde) showed a Ki in [1] of 7 nM. Moreover, the EC50 in the data set on Human rhinovirus sp. worked out at 1300 nM. For the same compound, in data set [2], the CC50 is > 100000 nM. Further, the selectivity ratio in [3] was > 77.
Compound `CC(C)C[C@H](NC(=O)OCc1ccccc1)C(=O)N[C@@H](Cc1ccccc1)C(=O)N[C@H](C=O)CCC(=O)N(C)C` (Cbz-Leu-Phe-Glu(NMe2)-aldehyde) returned an inhibitory constant (Ki) in data set [1] of 5 nM. Moreover, in the data set with Human rhinovirus sp., the half-maximal effective concentration (EC50) was 1300 nM. The CC50 in [2] is 63000 nM. The selectivity ratio in data set [3] came out at 48.
On to `CC(C)C[C@H](NC(=O)OCc1ccccc1)C(=O)N[C@@H](Cc1ccccc1)C(=O)N[C@H](C=O)CNC(=O)C(C)C` (Cbz-Leu-Phe-[Dap](Isobutyryl)-aldehyde), for which, in [1], the inhibition constant Ki came out at 18 nM. The EC50 with Human rhinovirus sp. was 4000 nM. Also, the CC50 in data set [2] came out at 18000 nM. Also, the selectivity ratio in data set [3] came to 5.
`CC(C)C[C@H](NC(=O)OCc1ccccc1)C(=O)N[C@@H](Cc1ccccc1)C(=O)N[C@H](C=O)CNC(=O)c1ccccc1` (Cbz-Leu-Phe-[Dap](Bz)-aldehyde) had a Ki in data set [1] of 12 nM. Further, the EC50 in the data set on Human rhinovirus sp. turned out to be 1000 nM. Besides, the CC50 in data set [2] was 51200 nM. In addition, the selectivity ratio in data set [3] is 51.
In [1], `CC(C)C[C@H](NC(=O)OCc1ccccc1)C(=O)N[C@@H](Cc1ccccc1)C(=O)N[C@H](C=O)CNC(=O)OC(C)(C)C` (Cbz-Leu-Phe-[Dap](Boc)-aldehyde) gave a Ki of 66 nM. In the data set on Human rhinovirus sp., this compound came in with an EC50 of 2000 nM. Besides, the CC50 in [2] amounted to 56200 nM. Moreover, the selectivity ratio in [3] worked out at 28.
Consider `CC(C)C[C@H](NC(=O)OCc1ccccc1)C(=O)N[C@@H](Cc1ccccc1)C(=O)N[C@H](C=O)CNC(=O)C(F)(F)F` (Cbz-Leu-Phe-[Dap](Tfa)-aldehyde), for which the Ki in [1] was found to be 146 nM. This compound also came in with an EC50 with Human rhinovirus sp. of 1800 nM. Further, the CC50 in data set [2] is 25000 nM. Further, in data set [3], the selectivity ratio is 14.

Values taken from ChEMBL document CHEMBL1131035, “Tripeptide aldehyde inhibitors of human rhinovirus 3C protease: design, synthesis, biological evaluation, and cocrystal structure solution of P1 glutamine isosteric replacements” (J Med Chem, 1998).
